For eleven compounds, IC50 results are on record in ChEMBL document CHEMBL4732029, “Synthesis and evaluation of bis(imino)anthracene derivatives as G-quadruplex ligands” (RSC Med Chem, 2021).

Molecules are shown by their SMILES.

Usually IC50 stands for the point on the concentration scale where inhibition reaches its midpoint.

One assay relates to HeLa. Description: Cytotoxicity against human HeLa cells assessed as reduction in cell viability incubated for 24 hrs by presto blue assay. In kind it is functional, cell-based. A digest of the protocol: (§1)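 HeLa cells (ATCC CCL-2) were exposed to each compound at 100, 30, 10 and 1 µM for 24 h. Viability was read by PrestoBlue absorbance and normalized to a DMSO negative control; doxorubicin served as positive control. Data are mean and SEM. IC50 came from the percentage viability plotted against log concentration, with R squared reported.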
`C(=N\CCc1c[nH]c2ccccc12)/c1c2ccccc2c(/C=N/CCc2c[nH]c3ccccc23)c2ccccc12`: the IC50 was determined as 30.6 µM.
Still for that read-out and setting: the same measure for `Cc1cnc(/N=C/c2c3ccccc3c(/C=N/c3ncc(C)s3)c3ccccc23)s1`: 20.5 µM; for `C(=N\Cc1ccc2c(c1)OCO2)/c1c2ccccc2c(/C=N/Cc2ccc3c(c2)OCO3)c2ccccc12`: 18 µM; for `C(=N\CCN1CCCCC1)/c1c2ccccc2c(/C=N/CCN2CCCCC2)c2ccccc12`: 23.8 µM.

A further assay has as its system HeLa. Briefly: Cytotoxicity against human HeLa cells. It counts as functional, cell-based. A digest of the protocol:
as §1
The compound `CN1CCC[C@H]1CCNC(=O)c1cn2c3c(c(N4CCC(c5cnccn5)C4)c(F)cc3c1=O)Oc1cc3ccccc3cc1-2` (stereo partly specified) [QUARFLOXIN] registered an IC50 of 4.44 µM.
Regarding `CN(C)CCNC(=O)c1cccn2c(=O)c3cc4ccccc4cc3nc12`, the midpoint of inhibition, the IC50, lay at 0.46 µM.
As to `Cc1cnc(CNC(=O)c2c(=O)c3ccc(N4CCCN(C)CC4)nc3n3c2sc2ccccc23)cn1` [CX-5461], half-maximal inhibition (IC50) required 6.89 µM.
`COc1cccc2c1C(=O)c1c(O)c3c(c(O)c1C2=O)C[C@@](O)(C(=O)CO)C[C@@H]3O[C@H]1C[C@H](N2CCO[C@H](OC)C2)[C@H](O)[C@H](C)O1` [NEMORUBICIN] registered an IC50 of 0.08 µM.
On the same count and under the same terms, the same measure for `COc1cccc2c1C(=O)c1c(O)c3c(c(O)c1C2=O)C[C@@](O)(C(=O)CO)C[C@@H]3O[C@H]1C[C@H](N)[C@H](O)[C@H](C)O1` [DOXORUBICIN]: 0.374 µM; for `Cc1cc2c3c([n+](C)c4ccc(F)cc4c3c1)-c1cc(F)ccc1N2C`: 0.2 µM.

A further assay has as its system HeLa. Description: Cytotoxicity against human HeLa cells assessed as reduction in cell viability incubated for 24 hrs by MTT assay. It counts as functional, cell-based. (In general: Formazan colour is commonly taken as a measure of viable cells.)
In the case of `CN(C)c1ccc(Nc2c3ccc(NC(=O)CCN4CCCC4)cc3nc3cc(NC(=O)CCN4CCCC4)ccc23)cc1`, the IC50 is 5.25 µM.
